KCNK3 block – human KCNK3 channel inhibition, primary screen | O14649 | CHO-KCNK3 thallium flux, FluxOR fluorescence; active compounds read low | B-score at 10 µM | 0.84% of 340,000 active | AID 602410;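 active = B-score under library mean minus 4 SD, starting fluorescence ratio at most library mean plus 5 SD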;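 note: more negative B-score means stronger inhibition of thallium flux through KCNK3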
KCNQ1 act – potentiates or activates the human KCNQ1 potassium channel | P51787 | CHO-K1 KCNQ1, thallium flux FluxOR fluorescence; active compounds read high | B-score at 10 µM | 0.35% of 310,000 active;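 active = fluorescence ratio B-score, a plate-corrected score, at least three library SD, with initial intensity B-score within 5 SD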
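Assay system: CHO-K1 cells stably expressing KCNQ1. Medium: assay buffer for compound exposure, DMSO matched across wells. Timing: 37 °C overnight plating, 90-min dark dye load, 20-min compound pretreatment. Signal: kinetic FluxOR fluorescence, 10 s baseline plus 110 s post-stimulus.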
hERG rescue – compounds protecting human hERG from proarrhythmic drug block; CHO-hERG, FluxOR thallium flux, dofetilide IC70 present; activation (rescue from dofetilide block), less the hit threshold, % at 10 µM; 0.51% of 310,000 active; AID 1511;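 active = activation above the mean of controls blocked by dofetilide plus 5 SD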;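 note: thallium influx through hERG after potassium depolarization seen as dye fluorescence rise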
Target sequence (Q12809 whole entry, looked up): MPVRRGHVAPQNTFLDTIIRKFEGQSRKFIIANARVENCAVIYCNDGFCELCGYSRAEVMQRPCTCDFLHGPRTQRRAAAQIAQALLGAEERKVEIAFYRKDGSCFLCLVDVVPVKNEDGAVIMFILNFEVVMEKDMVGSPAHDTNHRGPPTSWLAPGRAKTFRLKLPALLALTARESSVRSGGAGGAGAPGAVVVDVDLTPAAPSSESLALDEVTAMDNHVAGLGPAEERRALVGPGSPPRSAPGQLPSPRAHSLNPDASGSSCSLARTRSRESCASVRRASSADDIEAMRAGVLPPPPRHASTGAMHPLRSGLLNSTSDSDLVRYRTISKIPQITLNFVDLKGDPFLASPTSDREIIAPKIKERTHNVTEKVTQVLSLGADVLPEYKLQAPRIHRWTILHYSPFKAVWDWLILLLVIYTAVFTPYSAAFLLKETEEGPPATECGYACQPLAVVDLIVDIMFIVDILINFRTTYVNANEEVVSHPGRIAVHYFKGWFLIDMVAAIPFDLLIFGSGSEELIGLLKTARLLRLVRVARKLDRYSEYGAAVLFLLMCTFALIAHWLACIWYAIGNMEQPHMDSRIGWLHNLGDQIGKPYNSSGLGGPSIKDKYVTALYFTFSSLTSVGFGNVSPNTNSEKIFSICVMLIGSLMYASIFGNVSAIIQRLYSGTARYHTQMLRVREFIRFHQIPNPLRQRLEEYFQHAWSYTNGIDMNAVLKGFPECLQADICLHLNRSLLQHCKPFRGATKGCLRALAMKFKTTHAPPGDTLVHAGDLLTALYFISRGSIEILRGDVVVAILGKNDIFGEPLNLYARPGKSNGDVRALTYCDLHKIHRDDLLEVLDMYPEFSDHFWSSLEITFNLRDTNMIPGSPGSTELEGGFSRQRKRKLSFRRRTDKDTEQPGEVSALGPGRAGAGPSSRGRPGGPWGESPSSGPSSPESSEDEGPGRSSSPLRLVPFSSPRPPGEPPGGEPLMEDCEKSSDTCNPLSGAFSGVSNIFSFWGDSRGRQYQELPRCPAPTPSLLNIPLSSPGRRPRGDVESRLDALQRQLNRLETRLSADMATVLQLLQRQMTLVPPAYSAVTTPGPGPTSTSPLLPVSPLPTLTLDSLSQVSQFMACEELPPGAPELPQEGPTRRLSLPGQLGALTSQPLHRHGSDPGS
Cl transport mod – modulates chloride dependent transport by human KCC2. B-score of Tl+ flux slope (higher = more flux/activation; lower = inhibition) at 10 µM. KCC2 cells, thallium flux FluoZin-2 fluorescence. 2.2% of 190,000 active;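 active = thallium flux slope and its plate-corrected score both differing from the plate sample mean at a set confidence after two filtering rounds, in either direction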;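 note: slope of fluorescence scaled to starting intensity during 10 to 20 s after thallium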
KCNQ1 block – blocks the human KCNQ1 potassium channel. P51787. CHO-K1 KCNQ1, FluxOR thallium flux fluorescence; active compounds read high. B-score at 10 µM. 1.3% of 310,000 active. AID 2642;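 active = compounds whose thallium flux B-score, printed positive for inhibition, exceeds three library SD while starting fluorescence stays within three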;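 note: channel opened by potassium depolarization with thallium stimulus after 20 min compound exposure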
KCNK9 inh – blocks the human KCNK9 two-pore domain potassium channel; HEK293 KCNK9, FluxOR thallium flux fluorescence; active compounds read low; B-score at 10 µM; 1.2% of 310,000 active;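 active = ratio B-score over 3 SD below the library mean, with starting fluorescence within 5 SD of its mean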;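 note: negative B-score means less thallium flux so channel inhibition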
KCNK9 inh conf – human KCNK9 inhibitor confirmation | shares compounds with KCNK9 inh | HEK293 KCNK9 cells, FluxOR thallium flux fluorescence | inhibition, % at 10 µM | 43% of 4,900 active | AID 492992;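 active = thallium signal inhibited by more than 5 SD of the compound-free buffer control wells, on both duplicate plates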;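 note: 0% = assay buffer control wells without compound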
Kir21 sel – selectivity of KCNK9 modulators against mouse Kir2.1 | shares compounds with KCNK9 inh | Kir2.1 cells, FluxOR thallium flux fluorescence | inhibition, % at 10 µM | 4% of 4,900 active | AID 492993;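 active = thallium signal drop more than 5 SD beyond the mean of the no-compound control wells, seen in both duplicate plates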;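 note: signal is fluorescence rise after thallium addition divided by baseline fluorescence; plate controls were assay buffer only for no effect and full block by chlorpromazine control for full effect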
KCNK9 uninduced – non-induced cell nonspecific activity of KCNK9 modulators; shares compounds with KCNK9 inh; inhibition, % at 10 µM; 40% of 4,900 active; AID 492997; non-induced KCNK9-HEK293, FluxOR thallium flux;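 active = thallium signal drop beyond 5 SD of the untreated control mean, on both duplicate plates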;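 note: plate controls were buffer only IC0 wells for no effect and SID17386958 at its maximal inhibitory level for full effect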
The depositor's hits bear a star; i = inactive; . = no result given. This is a sample that favours compounds with a hit; in the whole collection about 4.1% have one here.

SMILES	KCNK3 block	KCNQ1 act	hERG rescue	Cl transport mod	KCNQ1 block	KCNK9 inh	KCNK9 inh conf	Kir21 sel	KCNK9 uninduced
Cc1cccc(CC(=O)OCn2nnc3ccccc3c2=O)c1	i	i	-14	.	i	i	i	i	i
O=C(C(c1ccccc1)c1ccccc1)N1CCCc2ccccc21	i	i	-11	0.034	i	-11*	44%*	i	42%*
Cc1cccn2c(=O)nc(SCC(=O)NC3CCCCC3)nc12	i	i	-7	.	i	i	.	.	.
Cc1cc(C)n(/N=C/c2ccccc2O)c(=O)c1	i	i	-10	-0.17	i	i	.	.	.
NNC(=O)c1cc(NS(=O)(=O)c2cccs2)cc(NS(=O)(=O)c2cccs2)c1	i	.	.	.	.	.	.	.	.
O=[N+]([O-])c1cccc(-c2nc3ccc([N+](=O)[O-])cc3[nH]2)c1	i	i	-22	-0.0067	i	i	.	.	.
Cn1c(CCCOc2ccc(Cl)cc2Cl)nnc1SCC(=O)Nc1ccc(F)c(Cl)c1	i	i	-9	0.016	i	i	i	i	i
Fc1ccc(CN2CCN(C(=S)NCCc3ccccc3)CC2)c(Cl)c1	i	i	-2	-0.083	i	i	.	.	.
COc1cccc2sc(NNC(=O)C3=COCCO3)nc12	i	i	-5	-0.13	i	i	.	.	.
CCCN(CC(=O)Nc1ccc(C)cc1Br)CC(=O)Nc1ccc(F)c(F)c1F	i	i	-8	-0.087	i	-9.9*	64%*	i	39%*
CC1(C)C(=O)Nc2ccccc2N1C(=O)COC(=O)CSc1ccc(Cl)cc1	i	.	.	.	.	.	.	.	.
COc1ccc(C(C)(C)C)cc1NC(=O)COC(=O)CN1C(=O)NC2(CCCCC2C)C1=O (stereo not drawn)	i	.	.	.	.	.	.	.	.
N#Cc1ccc(-c2ccc3c(c2)OCO3)nc1SCC(=O)OCc1ccccc1	i	i	-8	.	i	-10*	i	i	27%*
Cc1cc(C)n2c(Nc3ccc4c(c3)OCCO4)c(-c3ccccc3)nc2n1	i	i	-18	-0.098	i	-11*	39%*	i	28%*
CCCCCNC(=O)C(C#N)c1nc2ccccc2nc1N1CC(C)OC(C)C1 (stereo not drawn)	.	.	.	0.66	.	.	.	.	.
CCc1nnc(NC(=O)CSc2nnc(-c3ccoc3C)n2-c2cccc(C)c2)s1	i	i	-2	-1.3	i	i	.	.	.
Cc1ncsc1C(=O)N1N=C2/C(=C/c3ccc(N4CCOCC4)cc3)CCCC2C1c1ccc(N2CCOCC2)cc1 (stereo not drawn)	i	i	-12	-0.61	i	i	.	.	.
CCN(C[C@H]1N[C@@](Cc2ccccc2)(C(=O)OC)[C@H]2C(=O)N(C)C(=O)[C@@H]12)C(=O)Nc1ccc(C(F)(F)F)cc1	i	.	.	.	.	.	.	.	.
CN(c1ccccc1)c1nc2ccsc2c(=O)s1	i	i	-1	-1.7	i	i	i	i	i
Cc1ccc(C(=O)NCC(=O)OCC(=O)Nc2cc(S(=O)(=O)N3CCOCC3)ccc2Cl)s1	i	.	.	.	.	.	.	.	.
O=C(c1ccc(-c2cccc(C(F)(F)F)c2)o1)N1CCN(c2ccccc2O)CC1	i	i	-16	.	i	-8.5*	50%*	i	i
CCCCNC(=O)CSc1nc2ccccc2c(=O)n1CCNC(C)=O	i	i	-11	-0.45	i	i	.	.	.
NC(=O)N=Nc1c(O)[nH]c2ccc([N+](=O)[O-])cc12	i	i	-13	0.031	i	i	.	.	.
O=C1CSC(=Nc2ccc(F)cc2)N1	i	i	-4	.	i	i	.	.	.
Cc1onc(-c2ccccc2Cl)c1C(=O)NCc1cccnc1	i	i	-6	0.34	i	i	.	.	.
SMILES	KCNK3 block	KCNQ1 act	hERG rescue	Cl transport mod	KCNQ1 block	KCNK9 inh	KCNK9 inh conf	Kir21 sel	KCNK9 uninduced
Nc1nc(N)nc(Cc2ccccc2O)n1	i	.	.	.	.	.	.	.	.
Cc1cc(C(=O)OCC(=O)N(C)c2ccccc2)ccc1[N+](=O)[O-]	i	i	-7	.	i	i	.	.	.
Cc1cccc2sc(NNC(=O)c3ccc(S(=O)(=O)N4CC(C)CC(C)C4)cc3)nc12 (stereo not drawn)	i	i	-4	-0.26	6*	i	i	i	i
COCc1ccc(C(=O)N2CCCC(C(=O)c3ccc(Cl)cc3C)C2)o1 (stereo not drawn)	i	i	-9	.	i	i	i	i	i
COc1ccccc1C(=O)Nc1ccnn1C1CCN(Cc2cnn(C)c2C)CC1	i	i	-3	.	i	i	.	.	.
CC(OC(=O)CSCC(=O)Nc1ccc(Cl)cc1)C(=O)N(C)Cc1ccccc1 (stereo not drawn)	i	.	.	.	.	.	.	.	.
O=C(/C=C/c1ccc(Cl)cc1)c1cccnc1	i	i	-12	-0.1	i	i	.	.	.
CCCCCn1c(=O)c(C(=O)c2ccccc2)nc2ccccc21	i	i	-12	.	i	-15*	46%*	i	30%*
CCc1cc(=O)oc2cc(C)cc(OC(C)C(=O)NCc3ccccn3)c12 (stereo not drawn)	i	i	-3	.	i	i	.	.	.
CCN(CC)c1ccc(C=C2SC(=S)NC2=O)cc1	i	.	.	.	.	.	.	.	.
CC(=O)c1ccc(N2CCN(C(=O)Cc3cccs3)CC2)cc1	i	i	-14	1.3	i	i	.	.	.
O=C1/C(=C/c2cccs2)CCC/C1=C\c1cccs1	i	i	-12	.	i	i	.	.	.
CC(=O)OC1C(=O)N(Cc2ccccc2)C1c1ccc(C)cc1 (stereo not drawn)	i	.	.	.	.	.	.	.	.
Cc1ccc(/C=C/C(=O)Nc2ccc(Oc3ccccc3)cc2)o1	i	i	-11	-2.5	i	i	i	i	i

Screens as filed in PubChem.
